Assay results published in ChEMBL document CHEMBL2169800 (J Med Chem, 2012).
Active and inactive are the calls of the source. The calls are words filed in the database; no cut-off is given here.

How the values were obtained:
[1] = target: T1, Prostaglandin G/H synthase 2 (Homo sapiens, UniProt P35354); test: Inhibition of human COX2 pre-incubated for 10 mins before substrate addition by enzyme immunoassay
T1 sequence (P35354 whole entry): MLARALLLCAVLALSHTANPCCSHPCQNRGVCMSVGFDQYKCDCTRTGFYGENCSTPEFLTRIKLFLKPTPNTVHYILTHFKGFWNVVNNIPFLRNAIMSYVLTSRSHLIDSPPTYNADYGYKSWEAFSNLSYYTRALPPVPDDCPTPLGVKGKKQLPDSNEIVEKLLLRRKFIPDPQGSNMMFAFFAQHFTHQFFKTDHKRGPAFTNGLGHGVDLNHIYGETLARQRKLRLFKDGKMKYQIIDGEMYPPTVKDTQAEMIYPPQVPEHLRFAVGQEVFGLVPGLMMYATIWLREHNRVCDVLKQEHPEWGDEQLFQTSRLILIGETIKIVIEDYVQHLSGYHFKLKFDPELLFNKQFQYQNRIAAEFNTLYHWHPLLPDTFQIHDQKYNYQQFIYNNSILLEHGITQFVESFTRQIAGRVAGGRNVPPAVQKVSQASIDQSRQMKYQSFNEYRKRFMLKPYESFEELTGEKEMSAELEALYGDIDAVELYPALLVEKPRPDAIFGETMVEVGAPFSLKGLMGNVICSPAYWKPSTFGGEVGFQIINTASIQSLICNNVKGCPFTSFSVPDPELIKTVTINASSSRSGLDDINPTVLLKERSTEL

[2] = target: T2, Prostaglandin G/H synthase 1 (Ovis aries, UniProt P05979); test: Inhibition of ovine COX1 pre-incubated for 10 mins before arachidonic acid substrate addition by enzyme immunoassay
T2 sequence (P05979 whole entry): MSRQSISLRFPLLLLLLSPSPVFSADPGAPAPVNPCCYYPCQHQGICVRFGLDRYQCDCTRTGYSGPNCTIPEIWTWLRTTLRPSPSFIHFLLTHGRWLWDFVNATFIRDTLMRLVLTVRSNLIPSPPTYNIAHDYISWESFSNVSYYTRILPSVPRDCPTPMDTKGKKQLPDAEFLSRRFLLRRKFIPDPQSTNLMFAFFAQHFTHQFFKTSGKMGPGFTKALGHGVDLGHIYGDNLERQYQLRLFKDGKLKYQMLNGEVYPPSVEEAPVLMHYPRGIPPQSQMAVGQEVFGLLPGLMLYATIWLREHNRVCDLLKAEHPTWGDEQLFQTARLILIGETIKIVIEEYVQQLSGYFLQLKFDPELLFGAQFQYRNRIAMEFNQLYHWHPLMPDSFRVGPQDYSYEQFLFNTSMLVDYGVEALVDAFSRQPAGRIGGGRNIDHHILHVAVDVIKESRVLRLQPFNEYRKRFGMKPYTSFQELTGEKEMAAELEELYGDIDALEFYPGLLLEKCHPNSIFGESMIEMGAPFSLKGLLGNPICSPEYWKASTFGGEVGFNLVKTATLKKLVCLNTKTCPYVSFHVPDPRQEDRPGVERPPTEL
Procedure, shortened: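 Ovine COX-1 pre-incubated with inhibitor for 10 min at 37 °C, then 5 μM arachidonic acid for 2 min at 37 °C. Stopped with HCl; PGH2 reduced to PGF2α with SnCl2 and measured by competitive EIA (PG antibody, PG-acetylcholinesterase conjugate), absorbance at 412 nm.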

[3] = target: T3, Fatty-acid amide hydrolase 1 (Rattus norvegicus, UniProt P97612); test: Inhibition of FAAH in rat brain homogenates pre-incubated for 10 mins before addition of [3H]anandamide and [3H]AEA substrates for 30 mins by liquid scintillation counting; type: tissue-based
T3 sequence (P97612 whole entry): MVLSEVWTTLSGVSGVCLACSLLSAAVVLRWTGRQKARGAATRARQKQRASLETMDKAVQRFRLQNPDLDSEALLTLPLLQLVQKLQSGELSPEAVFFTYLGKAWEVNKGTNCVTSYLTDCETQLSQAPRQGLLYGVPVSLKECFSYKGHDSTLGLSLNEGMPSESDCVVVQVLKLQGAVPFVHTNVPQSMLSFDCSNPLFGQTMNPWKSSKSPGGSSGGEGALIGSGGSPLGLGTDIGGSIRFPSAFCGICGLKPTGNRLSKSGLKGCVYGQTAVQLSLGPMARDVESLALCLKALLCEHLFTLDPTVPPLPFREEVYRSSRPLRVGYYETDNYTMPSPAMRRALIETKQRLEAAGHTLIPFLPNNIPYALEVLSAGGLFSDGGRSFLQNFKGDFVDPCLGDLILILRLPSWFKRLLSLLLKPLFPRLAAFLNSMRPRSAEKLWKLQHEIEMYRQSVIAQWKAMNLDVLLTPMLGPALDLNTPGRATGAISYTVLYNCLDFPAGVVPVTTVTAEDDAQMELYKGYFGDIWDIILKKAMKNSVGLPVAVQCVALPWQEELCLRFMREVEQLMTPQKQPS
Procedure, shortened: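 Rat whole-brain homogenate (50 ug protein/sample) in 50 mM TRIS pH 7.4, 0.05 % fatty acid free BSA; inhibitor pre-incubated 10 min, then 1 uM unlabelled AEA plus 0.6 nM [3H]-AEA added for 30 min at 37°C. Stopped with cold 1:1 CHCl3/MeOH; aqueous phase counted.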

[4] = target: T4, Fatty-acid amide hydrolase 1 (Rattus norvegicus) (UniProt P97612); test: Potency index, ratio of IC50 for carprofen to IC50 for compound against FAAH in rat brain homogenates pre-incubated for 10 mins before addition of [3H]anandamide and [3H]AEA substrates for 30 mins by liquid scintillation counting; type: tissue-based
T4 sequence (whole entry): T3 sequence (P97612 whole entry)

[5] = target: T4, Fatty-acid amide hydrolase 1 (Rattus norvegicus); details: Brain, 30 uM

IC50 [3]	Compound	IC50 [1] [µM]	IC50 [2] [µM]	IC50 ([3]; read-out: IC50) [µM]	Ratio IC50 [4]	inhibition [5]
–	CC(C(=O)O)c1ccc2c3cc(Cl)ccc3n(C(=O)c3ccc(F)cc3)c2c1 (racemic)	> 100	> 100	30.9	–	–
–	CC(C(=O)O)c1ccc2c3cc(Cl)ccc3n(C(=O)NC3CCCCC3)c2c1 (racemic)	> 100	> 100	> 100	–	–
–	CC(C(=O)O)c1ccc2c3cc(Cl)ccc3n(C)c2c1 (racemic)	> 100	> 100	15.5	–	–
–	C[C@H](C(=O)O)c1ccc2c3cc(Cl)ccc3n(C(=O)c3ccc(Cl)cc3)c2c1	46.5	45	> 100	–	–
–	C[C@H](C(=O)O)c1ccc2c(c1)[nH]c1ccc(Cl)cc12	–	5.6	–	–	–
–	CC(C(=O)O)c1ccc2c3cc(Cl)ccc3n(C(=O)c3ccccc3Cl)c2c1 (racemic)	> 100	> 100	59.6	–	–
–	COc1cccc(Cn2c3ccc(Cl)cc3c3ccc(C(C)C(=O)O)cc32)c1 (racemic)	> 100	> 100	32.5	–	–
–	CC(C(=O)Nc1ccccc1)c1ccc2c(c1)[nH]c1ccc(Cl)cc12 (racemic)	> 100	> 100	2.9	26	–
–	CNC(=O)n1c2ccc(Cl)cc2c2ccc(C(C)C(=O)O)cc21 (racemic)	> 100	> 100	> 100	–	–
–	C[C@H](C(=O)O)c1ccc2c3cc(Cl)ccc3n(C(=O)c3cocn3)c2c1	2.5	4.1	> 100	–	–
–	CC(=O)n1c2ccc(Cl)cc2c2ccc(C(C)C(=O)O)cc21 (racemic)	> 100	> 100	> 100	–	–
–	C[C@@H](C(=O)O)c1ccc2c3cc(Cl)ccc3n(C(=O)c3cocn3)c2c1	> 100	> 100	53.2	–	–
–	CC(C(=O)O)c1ccc2c3cc(Cl)ccc3n(C(=O)c3cscn3)c2c1 (racemic)	> 100	> 100	> 100	–	–
–	C[C@@H](C(=O)O)c1ccc2c(c1)[nH]c1ccc(Cl)cc12	–	> 100	–	–	–
–	CCCCCCOC(=O)n1c2ccc(Cl)cc2c2ccc(C(C)C(=O)O)cc21 (racemic)	> 100	17.2	31.6	–	–
–	CC(C(=O)O)c1ccc2c3cc(Cl)ccc3n(C(=O)c3cocn3)c2c1 (racemic)	27.8	30	84.8	–	–
–	CCCCCCN(C)C(=O)n1c2ccc(Cl)cc2c2ccc(C(C)C(=O)O)cc21 (racemic)	> 100	> 100	> 100	–	–
–	CC(C(=O)NCCO)c1ccc2c(c1)[nH]c1ccc(Cl)cc12 (racemic)	> 100	> 100	> 100	–	–
–	COc1ccc(Cn2c3ccc(Cl)cc3c3ccc(C(C)C(=O)O)cc32)cc1 (racemic)	> 100	> 100	8.4	–	–
–	CCCCNC(=O)n1c2ccc(Cl)cc2c2ccc(C(C)C(=O)O)cc21 (racemic)	> 100	> 100	> 100	–	–

IC50 [3]	Compound	IC50 [1] [µM]	IC50 [2] [µM]	IC50 ([3]; read-out: IC50) [µM]	Ratio IC50 [4]	inhibition [5]
–	COc1ccc(C(=O)n2c3ccc(Cl)cc3c3ccc(C(C)C(=O)O)cc32)cc1 (racemic)	> 100	> 100	10.6	–	–
–	CC(C(=O)O)c1ccc2c3cc(Cl)ccc3n(Cc3ccc(C#N)cc3)c2c1 (racemic)	> 100	> 100	33.4	–	–
–	CCCCCCNC(=O)n1c2ccc(Cl)cc2c2ccc(C(C)C(=O)O)cc21 (racemic)	> 100	> 100	3.2	–	–
–	CC(C(=O)O)c1ccc2c3cc(Cl)ccc3n(Cc3ccc(Cl)cc3)c2c1 (racemic)	> 100	> 100	10.2	–	–
–	CC(C(=O)O)c1ccc2c3cc(Cl)ccc3n(C(=O)c3cccc(Cl)c3)c2c1 (racemic)	> 100	> 100	20.1	–	–
–	CC(C(=O)O)c1ccc2c3cc(Cl)ccc3n(C(=O)c3ccccc3)c2c1 (racemic)	> 100	> 100	25.4	–	–
–	CCCCCCCCNC(=O)n1c2ccc(Cl)cc2c2ccc(C(C)C(=O)O)cc21 (racemic)	> 100	15.4	26.8	–	–
–	CC(C(=O)O)c1ccc2c3cc(Cl)ccc3n(C(=O)c3ccc(Cl)cc3)c2c1 (racemic)	72.3	74.3	22	–	–
–	CC(C(=O)O)c1ccc2c3cc(Cl)ccc3n(S(=O)(=O)c3ccc(Cl)cc3)c2c1 (racemic)	> 100	> 100	4.8	–	–
Not Active	CC(C)Cc1ccc(C(C)C(=O)O)cc1 (centres undefined) [IBUPROFEN]	–	–	–	–	–
–	CC(C(=O)O)c1ccc2c3cc(Cl)ccc3n(C(=O)Nc3ccc(Cl)cc3)c2c1 (racemic)	> 100	41.3	102	–	–
–	CCCCCCS(=O)(=O)n1c2ccc(Cl)cc2c2ccc(C(C)C(=O)O)cc21 (racemic)	> 100	> 100	50.3	–	–
–	CC(C(=O)O)c1ccc2c3cc(Cl)ccc3n(Cc3ccccc3)c2c1 (racemic)	> 100	> 100	23.3	–	–
–	COC(=O)C(C)c1ccc2c(c1)[nH]c1ccc(Cl)cc12 (racemic)	> 100	> 100	22.1	–	–
–	CC(C(=O)O)c1ccc2c3cc(Cl)ccc3n(C(=O)c3ccc(Cl)c(Cl)c3)c2c1 (racemic)	> 100	> 100	> 100	–	–
–	CC(C(=O)O)c1ccc2c(c1)[nH]c1ccccc12 (racemic)	> 100	> 100	4.6	–	–
–	COc1ccccc1Cn1c2ccc(Cl)cc2c2ccc(C(C)C(=O)O)cc21 (racemic)	> 100	> 100	> 100	–	inactive
–	CC(C(=O)O)c1ccc2c(c1)[nH]c1ccc(Cl)cc12 (racemic) [CARPROFEN]	–	22.3	–	–	–
–	CC(C(=O)O)c1ccc2c3cc(Cl)ccc3n(C(=O)c3cnc[nH]3)c2c1 (racemic)	> 100	12.8	5.6	–	–
–	C[C@@H](C(=O)O)c1ccc2c3cc(Cl)ccc3n(C(=O)c3ccc(Cl)cc3)c2c1	> 100	> 100	14.9	–	–
